Measured values as given in PubChem BioAssay.
Records with an inconclusive call do not appear.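 The calls were made as follows, unless noted: active = inhibition over a set limit, the all-compound mean plus 3 SD, in both replicate runs; inconclusive = over that limit in just one replicate run; inactive = at or under that limit in both runs.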

Assays:
[1] = S. cerevisiae growth inhibition in permissive medium (OD615), pilot counter-assay for S. cerevisiae lifespan shortening project, permissive growth control (AID 705;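 active = growth inhibition above 25% in both replicates, a cutoff set 3 SD above the mean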); conditions: OD615, 24 h, at 10 µM, active compounds read high
Method in brief: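 System: Engineered DeaD yeast | Buffer or medium: SC raffinose/galactose permissive medium | Incubation: Cells pre-grown 4 h, then 24 h compound exposure, 30 °C humidified | Measured by: Absorbance (optical density) at 615 nm | Read-out: Reduction in yeast growth (OD615)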

[2] = S. cerevisiae growth inhibition in restrictive medium, OD615, pilot screen, restrictive growth control, yeast lifespan reduction project (AID 706;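 active = growth inhibition above a set limit, 3 SD over mean compound inhibition, in both replicates, cut at about 43% in these data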;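 also: modified DeaD lifespan yeast strain shifted to restrictive glucose medium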); conditions: OD615, 48 h, at 10 µM, active compounds read high
Method in brief: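 Material: modified S. cerevisiae; Medium: glucose-based CSMM-D restrictive medium; Compound dosing: one concentration, 10 µM final, 0.25% DMSO; Incubation: 48 h compound exposure at 30 °C; Measured by: OD615.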

[3] = doxorubicin toxicity protection in MRP-1 cells – H69AR cells, CellTiter-Glo, duplicate, MRP-1 activator project, pilot screen (AID 807;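 active = viability increase at or above a cutoff of the median across tested compounds plus 3 SD, cut at about 8.5% in these data, passing the limit was not always enough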;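 also: compound pretreatment 18-22 h then 72 h combined with doxorubicin; 0% = doxorubicin alone and 100% = vehicle without doxorubicin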); conditions: H69AR viability with doxorubicin, CellTiter-Glo luminescence; at 10 µM; active compounds read high
[4] = viability of HCT116 without oncogenic beta-catenin – human colon tumor cells, pilot screen (AID 823;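 active = cell viability at or below a set limit in both duplicate runs, the limit being the all-compound median minus 4 SD, cut at about 23% in these data, passing the limit was not always enough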;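 also: 0% = wells killed by 20 µM Hyamine and 100% = untreated DMSO cell wells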); conditions: HCT116 beta-catenin knockout viability, CellTiter-Glo, 60 h; at 10 µM; active compounds read low
[5] = viability of PTEN-null HCT116 cells – cell-based, HCT116 clonal line, CellTiter-Glo, pilot screen (AID 824;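 active = viability at or below 27.92% in each of two runs, the all-compound median minus 4 SD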;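 also: 0% = 20 µM Hyamine control and 100% = vehicle cell control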); conditions: HCT116 PTEN-deleted viability, 60 h, at 10 µM, active compounds read low
[6] = RAM pathway blockade in budding yeast – dse1pr::URA3 reporter, 5-FOA selection, pilot screen (AID 869);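 also: 0% = DMSO wells with no growth and 100% = 10 µM 1-NA-PP1 with full growth; RAM network block rescues cells from 5-FOA so hits raise OD615 growth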; conditions: S. cerevisiae dse1pr::URA3 5-FOA growth, OD615, 2 d; at 10 µM; active compounds read high; strain carries analog-sensitive mutant Cbk1 kinase
[7] = RAM signaling pathway blockade in yeast – S. cerevisiae, Pdr1DBD-CYC8 efflux-inhibited sensitized strain, primary screen (AID 1298;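 active = RAM network inhibition above 8.4% in each of two replicates, 3 SD over the compound average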;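 also: 0% = DMSO untreated cells without growth and 100% = 10 µM 1-NA-PP1 full growth; higher means more yeast growth rescued from 5-FOA killing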); conditions: S. cerevisiae cbk1-as DSE1-URA3 strain, 5-FOA growth OD615, 2 d; at 50 µM; active compounds read high

CSC1=NCCN1C(=O)c1ccc(Br)o1
inactive: growth inhibition [1] -2.9% | growth inhibition [2] -7.89% | viability increase [3] 2.54% | viability [4] 102% | viability [5] 94.5% | inhibition [6] 0.975% | RAM network inhibition [7] 7.19%

O=C(CSc1ccc2nnc(-c3ccccn3)n2n1)NCc1ccc2c(c1)OCO2
inactive: growth inhibition [1] -0.545% | growth inhibition [2] 21.4% | viability increase [3] -3.68% | viability [4] 91.6% | viability [5] 91.7% | inhibition [6] 2.51% | RAM network inhibition [7] 1.66%

CC(NC(=O)CSc1ncnc2nc[nH]c12)c1ccccc1 (stereo unspecified)
inactive: growth inhibition [1] -15.5% | growth inhibition [2] -5.1% | viability increase [3] -0.99% | viability [4] 99.8% | viability [5] 96% | inhibition [6] 0.755% | RAM network inhibition [7] 0.48%

CN1CCN(Cc2nc3c(c(=O)n(C)c(=O)n3C)n2CCc2ccccc2)CC1
inactive: growth inhibition [1] -8.96% | growth inhibition [2] -4.14% | viability increase [3] -1.67% | viability [4] 92.8% | viability [5] 103% | inhibition [6] 0.895% | RAM network inhibition [7] 2.53%

Cn1c(Cn2c(=O)sc3ccccc32)nnc1SCC(=O)NCc1ccccc1Cl
inactive: growth inhibition [1] -7.92% | growth inhibition [2] -13.9% | viability increase [3] -1.32% | viability [4] 100% | viability [5] 103% | inhibition [6] 0.62% | RAM network inhibition [7] 3.96%

COCCN1C(=O)c2oc3ccccc3c(=O)c2C1c1ccc(C(=O)OC)cc1 (stereo unspecified)
inactive: growth inhibition [1] -1.7% | growth inhibition [2] 5.81% | viability increase [3] -1.14% | viability [4] 94.3% | viability [5] 89.1% | inhibition [6] 0.775% | RAM network inhibition [7] 2.37%

O=C(Cn1ncc2c(=O)oc3ccccc3c21)N1CCCN(Cc2ccccc2F)C1
inactive: growth inhibition [1] -3.74% | growth inhibition [2] 2.98% | viability increase [3] -3.74% | viability [4] 101% | viability [5] 94.1% | inhibition [6] 1.55% | RAM network inhibition [7] 1.79%

CCOc1ccc(C2CC(c3ccc(OC)c(OC)c3)n3nc(N)nc3N2)cc1 (stereo unspecified)
inactive: growth inhibition [1] 2.68% | growth inhibition [2] 5.4% | viability increase [3] 0.31% | viability [4] 101% | viability [5] 92.7% | inhibition [6] 2.06% | RAM network inhibition [7] 5.15%

O=C1CC(c2ccc(S(=O)(=O)NCc3ccncc3)cc2)CN1 (stereo unspecified)
inactive: growth inhibition [1] -10.3% | growth inhibition [2] -7.88% | viability increase [3] -0.07% | viability [4] 99.7% | viability [5] 97.2% | inhibition [6] 1.73% | RAM network inhibition [7] 1.15%

CCCCC(=O)OCCNC(=O)c1cc2ccccc2oc1=O
inactive: growth inhibition [1] -3.98% | growth inhibition [2] -0.93% | viability increase [3] -2.04% | viability [4] 92.3% | viability [5] 95.2% | inhibition [6] 2.96% | RAM network inhibition [7] 2.46%

CN1CCN(c2ncnc3c2sc2nc(N4CCCC4)c4c(c23)CC(C)(C)OC4)CC1
inactive: growth inhibition [1] -21.2% | growth inhibition [2] -18.1% | viability increase [3] -3.25% | viability [4] 99.6% | viability [5] 97.1% | inhibition [6] 0.735% | RAM network inhibition [7] -0.84%

CCn1c2ccccc2c2cc(NC(=O)c3ccco3)ccc21
inactive: growth inhibition [1] -4.29% | growth inhibition [2] -0.22% | viability increase [3] -3.74% | viability [4] 96.1% | viability [5] 93% | inhibition [6] 0.345% | RAM network inhibition [7] 0.96%

Cn1c(Cn2c(=O)sc3ccccc32)nnc1SCC(=O)NCc1ccc2c(c1)OCO2
inactive: growth inhibition [1] -5.55% | growth inhibition [2] -2.44% | viability increase [3] 0.11% | viability [4] 103% | viability [5] 101% | inhibition [6] 1.07% | RAM network inhibition [7] 4.41%

CCn1c(SCC(=O)N2CCCC2)nc2c(c1=O)SC(C)C2 (stereo unspecified)
inactive: growth inhibition [1] -17.4% | growth inhibition [2] -27.5% | viability increase [3] -4.48% | viability [4] 101% | viability [5] 95.6% | inhibition [6] 1.73% | RAM network inhibition [7] 3.14%

COc1ccc(C2(O)CCN(C(=O)c3ccc4c(c3)OCO4)CC2)cc1
inactive: growth inhibition [1] -12.1% | growth inhibition [2] -15.2% | viability increase [3] -0.75% | viability [4] 106% | viability [5] 101% | inhibition [6] 0.965% | RAM network inhibition [7] 0.72%

CC(=O)NCCc1nc2ccccc2n1Cc1ccccc1
inactive: growth inhibition [1] 1.21% | growth inhibition [2] -2.44% | viability increase [3] -2% | viability [4] 106% | viability [5] 98.8% | inhibition [6] 1.33% | RAM network inhibition [7] 3.58%

CC(C)Sc1nc(-c2cccs2)nc2c1c(=O)n(C)c(=O)n2C
inactive: growth inhibition [1] -2.16% | growth inhibition [2] -19% | viability increase [3] -6.85% | viability [4] 77.3% | viability [5] 69.4% | inhibition [6] 1.46% | RAM network inhibition [7] 7.05%

Cc1cc2cc(CNS(=O)(=O)N(C)C)ccc2[nH]1
inactive: growth inhibition [1] 0.12% | growth inhibition [2] -6.88% | viability increase [3] -0.59% | viability [4] 101% | viability [5] 106% | inhibition [6] 1.48% | RAM network inhibition [7] 3.27%
